Source: PubChem BioAssay AID493160 (Sanford-Burnham Center for Chemical Genomics, 2011)
Among all 340,000 compounds or so, about 540 (0.16%) were called active. Many of the other results were omitted from the sample, so actives are more common in it than they were. A number with no mark means an inactive call.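 How the source made its calls: active means inhibition above about 35% when tested at 20 µM (limit read from the data); inactive means the rest.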

These molecules were tested against Hexokinase HKDC1 (Homo sapiens) (UniProt Q2TB90) (assay: blockers of human HKDC1 enzyme activity – biochemical, fluorescence, uHTS, primary screen (AID 493160;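 further: plate controls were DMSO wells with enzyme for no effect and DMSO wells lacking enzyme for full effect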)). Conditions: recombinant HKDC1, G6PDH/diaphorase resazurin coupled fluorescence; at 20 µM; stronger effect = higher value.
Chain of Hexokinase HKDC1 (Homo sapiens) (Q2TB90 whole entry, looked up): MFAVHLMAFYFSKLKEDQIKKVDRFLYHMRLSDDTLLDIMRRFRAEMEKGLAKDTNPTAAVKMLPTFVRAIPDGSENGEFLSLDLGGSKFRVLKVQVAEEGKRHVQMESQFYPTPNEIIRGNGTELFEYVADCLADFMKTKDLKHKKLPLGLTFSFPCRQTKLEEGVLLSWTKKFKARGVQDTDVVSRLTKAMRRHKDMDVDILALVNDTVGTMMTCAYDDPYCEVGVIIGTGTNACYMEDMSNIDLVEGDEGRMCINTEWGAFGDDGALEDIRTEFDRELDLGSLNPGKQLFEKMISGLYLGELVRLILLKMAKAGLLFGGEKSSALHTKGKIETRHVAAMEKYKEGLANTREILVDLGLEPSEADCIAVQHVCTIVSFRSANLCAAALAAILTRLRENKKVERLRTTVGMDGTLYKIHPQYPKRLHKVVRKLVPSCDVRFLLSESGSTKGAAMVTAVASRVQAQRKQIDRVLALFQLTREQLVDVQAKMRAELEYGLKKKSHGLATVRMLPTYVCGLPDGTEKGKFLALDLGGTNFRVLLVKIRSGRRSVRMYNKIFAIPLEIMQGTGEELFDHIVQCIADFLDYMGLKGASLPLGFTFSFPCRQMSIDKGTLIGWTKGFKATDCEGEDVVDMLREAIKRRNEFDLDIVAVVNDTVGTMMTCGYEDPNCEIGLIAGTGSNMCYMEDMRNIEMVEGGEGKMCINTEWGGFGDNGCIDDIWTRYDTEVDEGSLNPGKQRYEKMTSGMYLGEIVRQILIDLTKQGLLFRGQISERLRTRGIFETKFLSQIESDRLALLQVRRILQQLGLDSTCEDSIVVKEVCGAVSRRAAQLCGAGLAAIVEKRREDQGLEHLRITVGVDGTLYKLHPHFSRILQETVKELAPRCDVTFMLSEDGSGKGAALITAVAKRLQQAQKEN
Outline: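 Assay system: recombinant HKDC1 hexokinase; detection: coupled resazurin fluorescence, excitation 525 nm, emission 613 nm; benchmarks: DMSO-plus-enzyme-mix negative control, buffer-substituted positive control; compound dosing: single 20 µM dose; schedule: 90 min at room temperature in dark; also added: glucose plus 1 mM ATP as hexokinase substrates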
`CC(NC(=O)c1ccccc1)C(=O)Nc1ccccc1` (stereo unspecified) gave an inhibition of -6.92%.
Molecule `O=C1C(=O)N(CC2COc3ccccc3O2)c2ccccc21` (stereo unspecified) has an inhibition of 19.1%.
`CCOC(=O)c1ccc2c(c1)nc(SCC(=O)NC(C)C)n2CC` gave an inhibition of -4.33%.
`COc1ccc(C(=O)Nc2cc(S(=O)(=O)N3CCCC3)ccc2Cl)cc1` showed an inhibition of 1.91%.
Work on `O=C(NC(=O)c1ccccc1)Nc1ccccc1O` yielded an inhibition of 2.6%.
Work on `Cc1cc2cc3c(N)[nH]nc3nc2cc1C` yielded an inhibition of 1.11%.
For `COc1ccc(Cl)cc1C(=O)NNC(=O)c1nc2nc(C)cc(C)n2n1`, the inhibition was 0.07%.
In the case of `Cc1nnnn1/C(=C\c1ccccc1)C(=O)OCC(=O)N1CC2(C)CC1CC(C)(C)C2` (stereo unspecified), the inhibition is reported as -1.75%.
`O=[N+]([O-])c1ccc(N2CCN(c3ccc(F)cc3)CC2)cn1` gave an inhibition of 3.5%.
`COC(=O)[C@H](Cc1ccccc1)NC(=O)Nc1ccc(S(N)(=O)=O)cc1` showed an inhibition of 1.79%.
Molecule `O=C(C1CCN(S(=O)(=O)c2cnc[nH]2)CC1)N1CCN(Cc2ccc3c(c2)OCO3)CC1` has an inhibition of 0.71%.
In the case of `O=C(NC1=CC(=O)c2ccccc2C1=O)c1ccccc1`, the inhibition is reported as 54.1% (active).
In the case of `CCOC(=O)c1ccccc1NC(=O)COC(=O)C(Cc1c[nH]c2ccccc12)NC(C)=O` (stereo unspecified), the inhibition is reported as 0.25%.
`O=c1ccc2c(-c3ccccc3S(=O)(=O)O)c3ccc(O)c(O)c3oc-2c1O` was tested, and the inhibition was 38.4% (active).
`COc1cc2c3c(c1)/C(=C1/SC(=S)NC1=O)C(=O)N3C(C)(C)C=C2C` was tested, and the inhibition was -4.38%.
In the case of `O=C(COC(=O)Cn1cnc2ccccc2c1=O)NCc1ccccc1Cl`, the inhibition is reported as -10.3%.
With `CN1c2ccc(C=O)c3c(C=O)ccc(c23)N(C)C1(C)C` the inhibition was 36.4% (active).
`Cc1cccc(-n2ncc3c(=O)[nH]c(SCC(=O)Nc4cc(C)on4)nc32)c1` gave an inhibition of -3.1%.
For `CC1CC(C)CN(C(=O)CSc2nnc(CSc3ncccn3)n2C)C1` (stereo unspecified), the inhibition was -4.12%.
`O=C(C[C@H]1C/C=C\C[C@@H](NC(=O)OCC2c3ccccc3-c3ccccc32)C(=O)O[C@@H](c2ccccc2)CNC1=O)N[C@H](CO)Cc1ccccc1` gave an inhibition of -0.6%.
`NS(=O)(=O)c1ccc(CCNC(=O)c2nc(CS(=O)(=O)c3ccc(Cl)cc3)no2)cc1` showed an inhibition of 4.98%.
For `O=c1[nH]n2c(-c3ccccc3)nc(O)c2c2ccccc12`, the inhibition was -18.8%.
In the case of `COc1cc(OC)c(C(=O)NCc2ccc3c(c2)OCO3)cc1OC`, the inhibition is reported as -0.69%.
Molecule `CCC1SC2=NCCN2C1(O)c1ccc(Cl)cc1` (stereo unspecified) has an inhibition of 10.4%.
Work on `CCC(C)CN1CCC(CO)(Cc2ccccc2Cl)CC1` (stereo unspecified) yielded an inhibition of -10.2%.
`CCCC(=O)N1CCC(CCC(=O)NC2CC2)CC1` gave an inhibition of -4.77%.
`CCOC(=O)c1ccc(NC(=O)c2nc[nH]c2C(=O)N[C@@H](CCCCNC(=O)OC(C)(C)C)C(=O)OC(C)(C)C)cc1` gave an inhibition of 3.03%.
`CCN(CC)C(=O)CSc1nc2ccccc2n1CC(=O)N1CCN(c2ccccc2OC)CC1` was tested, and the inhibition was -2.34%.
For `CCn1cc(C(=O)NCc2ccc3c(c2)OCO3)c2cc(OC)c(OC)cc2c1=O`, the inhibition was 37.8% (active).
`COc1ccc(CCNc2nc3ccc(C)cc3n3cnnc23)cc1OC` was tested, and the inhibition was 8.2%.
`CC(CNC(=O)c1ccc(N)cc1)NC(=O)c1ccc(N)cc1` (stereo unspecified) was tested, and the inhibition was -6.68%.
In the case of `O=C1COc2ccc(S(=O)(=O)Nc3ccc(OC(F)(F)F)cc3)cc2N1`, the inhibition is reported as 2.53%.
`CCOC(=O)CCP(=O)(O)C(O)(c1ccccc1)c1ccccc1` showed an inhibition of -11.5%.
`CCOc1cc(NC(=S)NCCCN(C)C)c(OCC)cc1NC(=O)C1CC1` gave an inhibition of -8.33%.
For `Cc1ccc(Nc2nnc(SC(C)C(=O)NC3CC3)s2)cc1` (stereo unspecified), the inhibition was -5.42%.
With `Cc1cc(C)n(CCNC(=O)CC2C(=O)NCCN2Cc2ccc(C)o2)n1` (stereo unspecified) the inhibition was -9.7%.
Molecule `O=Cc1cn(-c2ccccc2)nc1-c1ccccn1` has an inhibition of -7.78%.
For `O=C(CNC(=O)Cc1ccccc1)NCC(=O)OCC(=O)c1ccccc1Cl`, the inhibition was 8.72%.
Work on `Cc1nc2ccc(N)nc2nc1C` yielded an inhibition of -5.39%.
In the case of `Cc1cc(C)n2nc(C(=O)OCC(=O)N(C)CC(=O)Nc3ccc(F)cc3)nc2n1`, the inhibition is reported as -5.6%.
In the case of `CC(C)(C)c1cc(CN2CCN(CCC#N)CC2)cc(C(C)(C)C)c1O`, the inhibition is reported as 3.39%.
`COc1ccc(N(CC(=O)N/N=C/c2cccc3c2OCCO3)S(=O)(=O)c2ccc(NC(C)=O)cc2)cc1` was tested, and the inhibition was 38.1% (active).
`COCCNC(=O)c1ccc(-n2c(SCc3cccnc3)nc3ccccc3c2=O)cc1` gave an inhibition of -1.32%.
In the case of `Cc1ccc(-c2cnc(NC(=O)CCC(=O)N(C)Cc3ccccc3)n2C)cc1`, the inhibition is reported as -3.47%.
Work on `CCN(Cc1ccccc1)S(=O)(=O)c1cc2c3c(c1)CCN3C(=O)CC2` yielded an inhibition of 4.66%.
For `N/C(=N\c1nc2ccccc2o1)NC(=O)C(Cc1ccccc1)N1C(=O)c2ccccc2C1=O` (stereo unspecified), the inhibition was -5.13%.
`C=CCn1c(CCNC(=O)c2ccccc2F)nnc1SCC(=O)Nc1ccc(OC)cc1` was tested, and the inhibition was -6.44%.
Molecule `CCOc1ccccc1-c1nc(CN2CCC(C(=O)N3CCOCC3)CC2)c(C)o1` has an inhibition of -3.93%.
`O=S(=O)(Nc1ccc(O)c2ccccc12)c1ccc(OC(F)(F)F)cc1` was tested, and the inhibition was 52% (active).
`CCOC(=O)C(C)n1nc(-c2ccccc2)c2ccccc2c1=O` (stereo unspecified) gave an inhibition of -7.97%.
In the case of `CCC(C)NC(=O)c1cc(Cl)ccc1OC` (stereo unspecified), the inhibition is reported as -12.3%.
Molecule `O=C(CC1NCCc2ccccc21)Nc1cccc(Cl)c1` (stereo unspecified) has an inhibition of 8.29%.
Work on `CC(=O)Nc1ccc(S(=O)(=O)N(CCc2ccccc2)CC(=O)N/N=C/c2ccc(C(=O)O)cc2)cc1` yielded an inhibition of -2.7%.
In the case of `Cc1nc2nc(COc3ccccc3)[nH]n2c(=O)c1C`, the inhibition is reported as 0.17%.
For `CC1CCN(S(=O)(=O)c2ccc(S(=O)(=O)NCc3cccnc3)cc2)CC1`, the inhibition was -6.19%.
`Cc1ccsc1C(=O)OCC(=O)c1cc(C)n(CC2CCCO2)c1C` (stereo unspecified) was tested, and the inhibition was 1.95%.
`COc1ccc2c(c1)c(=Cc1ccc(N(C)C)cc1)c1cc(-c3ccccc3)[n+](C)n12` was tested, and the inhibition was 43.2% (active).
For `Cc1nn(C)cc1S(=O)(=O)N1CCN(c2ccc(F)cc2)CC1`, the inhibition was -0.86%.
`CC1Cc2ccccc2N1S(=O)(=O)c1cccc(C(=O)OCC(=O)N2CCOCC2)c1` (stereo unspecified) gave an inhibition of -4.82%.
`Cc1cc(C)c(S(=O)(=O)N2CCOCC2)cc1C` was tested, and the inhibition was -10.1%.
In the case of `COc1ccc(C(=O)COC(=O)Cn2cnc3c2c(=O)n(C)c(=O)n3C)c(OC)c1`, the inhibition is reported as -0.76%.
For `O=C(NCC1CCCO1)c1ccc(S(=O)(=O)Nc2ccc(F)cc2)cc1` (stereo unspecified), the inhibition was 0.46%.
`O=C(Nc1cc(-c2nn(CC(=O)N3CCCCC3)c(=O)c3ccccc23)ccc1N1CCOCC1)c1ccc(Cl)cc1` was tested, and the inhibition was -2.81%.
Molecule `CC(C)CCSc1ncnc2c1oc1nc3c(cc12)COC(C)(C)C3` has an inhibition of 1.9%.
`CC1CN(C2CCN(C(=O)COc3ccccc3)CC2)CC(C)O1` (stereo unspecified) showed an inhibition of 1.62%.
`COc1ccc(O)c(C(=O)c2cnc3onc(C(C)C)c3c2)c1` showed an inhibition of -4.62%.
For `CC(C)(C)NC(=O)CSc1nnc(NC(=O)CCc2ccccc2)s1`, the inhibition was -2.99%.
In the case of `Cc1cc(C(=O)CCl)c(C)n1CC1COc2ccccc2O1` (stereo unspecified), the inhibition is reported as 38.2% (active).
In the case of `Cc1cc(Cl)ccc1C(=O)C1CCCN(C(=O)CCN2CCCO2)C1` (stereo unspecified), the inhibition is reported as -7.55%.
`CC(Cc1cccs1)N(Cc1ccc(Cl)cc1)C(=O)c1ccncc1` (stereo unspecified) gave an inhibition of 3.31%.
For `CCS(=O)(=O)N1Cc2ccccc2CC1C(=O)Nc1ccc(OC)cc1OC` (stereo unspecified), the inhibition was -2.83%.
For `O=C(COc1ccccc1)Nc1cc2c3c(c1)CC(=O)N3CCC2`, the inhibition was -4.21%.
`CCOC(=O)C1=C(c2ccc(OC)cc2)C(=O)c2ccccc2C1=O` was tested, and the inhibition was 81.4% (active).
For `CC(=O)N(C1=C(Cl)C(=O)c2ccccc2C1=O)c1ccc(C(=O)O)cc1`, the inhibition was 52.2% (active).
For `C=C(C)c1cccc(C(C)(C)NC(=O)NCCN(CC)CC)c1`, the inhibition was 13%.
In the case of `O=C(O)c1ccc(NS(=O)(=O)c2ccc3c(c2)C(=O)c2cc(S(=O)(=O)Nc4ccc(C(=O)O)cc4)ccc2-3)cc1`, the inhibition is reported as 2.22%.
For `CCC(=C/c1sc2ccc3ccccc3c2[n+]1C)/C=C1\Sc2ccc3ccccc3c2N1C`, the inhibition was 45% (active).
`CC(C)N(Cc1nnc(-c2ccccc2Br)o1)C(=O)c1cc(Cl)nc2ccccc12` showed an inhibition of 0.82%.
With `Cc1ccc(S(=O)(=O)NC(=O)COc2ccccc2C)cc1` the inhibition was -6.13%.
`Cn1nc(C(F)(F)F)cc1-c1ccc(/C=C(\C#N)C(=O)c2cccc(C(F)(F)F)c2)s1` gave an inhibition of 13.8%.
`COc1cc(NC(=O)C2=C(C)OCCS2)c(Cl)cc1C(=O)NCCN1CCN(C)CC1` was tested, and the inhibition was -3.87%.
`Cc1ccnc(SCC(=O)Nc2cccc(S(=O)(=O)N3CCOCC3)c2)n1` gave an inhibition of 0.74%.
`O=C1N[C@@H](Cc2ccccc2)C(=O)N2[C@H]1C[C@]1(Br)c3ccccc3N(S(=O)(=O)c3ccccc3)[C@H]21` showed an inhibition of 8.21%.
Molecule `OC(COCc1ccco1)CN1CCN(c2ccccc2)CC1` (stereo unspecified) has an inhibition of -10.6%.
`CCOC(=O)CSc1nc2ccc(C)cc2n2cnnc12` was tested, and the inhibition was 53% (active).
Molecule `COc1ccc(Nc2ncc(C(=O)N3CCN(c4ccccc4OC)CC3)c3ccccc23)cc1` has an inhibition of 3.14%.
